According to ChEMBL document CHEMBL1125525, “5'-Azido-delta 8-THC: a novel photoaffinity label for the cannabinoid receptor” (1992):

Legend:
Type in all cases: functional
Mus musculus [1] = organism: Mus musculus; test: Antinociception measured in terms of the maximum possible effect (MPE)on latency by mouse tail-flick assay
In short: (§1)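 Male ICR mice dosed intravenously; same animals scored for decreased locomotor activity (sedation), ring immobility (catalepsy), hypothermia and tail-flick antinociception. Dose-response data analysed by ANOVA; ED50 (mg/kg) with 95% confidence limits as potency, maximum effect as efficacy: percent inhibition of locomotion, change in °C for hypothermia, percent immobility for catalepsy, percent maximum possible effect on tail-flick latency.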

Mus musculus [2] = test: Induction of ring immobility (catalepsy), measured by in vivo administration of drug in mouse; in short: as §1
Mus musculus [3] = organism: Mus musculus; test: Percent inhibition measured in terms of the maximum possible effect (MPE)on latency by mouse tail-flick assay; in short: as §1
Mus musculus [4] = test: Compound was evaluated by in vivo administration for its ability to produce sedation; in short: as §1
Mus musculus [5] = test: Compound was evaluated by in vivo administration for percent inhibition of locomotion in mice; in short: as §1
Mus musculus [6] = test: Compound was evaluated by in vivo administration for its ability to produce hypothermia (change in temperature); in short: as §1
Mus musculus [7] = test: Compound was evaluated by in vivo administration for Percent inhibition of locomotion in mice; in short: as §1

SMILES	ED50 (Mus musculus [1])	ED50 (Mus musculus [2])	Immobility (Mus musculus [2])	Inhibition (Mus musculus [3])	ED50 (Mus musculus [4])	Inhibition (Mus musculus [5])	ED50 (Mus musculus [6])	Inhibition (Mus musculus [7])
CCCCCc1cc(O)c2c(c1)OC(C)(C)[C@@H]1CC=C(C)C[C@@H]21 [DELTA-8-TETRAHYDROCANNABINOL]	1.5 mg/kg	5.2 mg/kg	58%	100%	1.9 mg/kg	79%	–	–
CC1=CC[C@@H]2[C@@H](C1)c1c(O)cc(CCCCCN=[N+]=[N-])cc1OC2(C)C	0.1 mg/kg	0.8 mg/kg	57%	100%	0.2 mg/kg	–	0.8 mg/kg	73%
